Measurements reported in BindingDB's records for doi:10.1021/jm980722p (Merck Research Laboratories, 1999).
pIC50: −log10 of the molar value.

Molecular target: Integrin alpha-IIb/beta-3 (Homo sapiens, UniProt P08514+P05106)
Experiment: The compound was tested in vitro for the inhibition of aggregation of human gel-filtered platelets(GFP)
Outline: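 Human gel-filtered platelets at 2 × 10⁸/mL were mixed with 0.1 mg/mL human fibrinogen, 1 mM CaCl₂ and the test compound, then challenged with ADP. Aggregation was read by light transmittance at 37 °C against control samples.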

Integrin alpha-IIb/beta-3, sequence (P05106 27-788 limits assumed): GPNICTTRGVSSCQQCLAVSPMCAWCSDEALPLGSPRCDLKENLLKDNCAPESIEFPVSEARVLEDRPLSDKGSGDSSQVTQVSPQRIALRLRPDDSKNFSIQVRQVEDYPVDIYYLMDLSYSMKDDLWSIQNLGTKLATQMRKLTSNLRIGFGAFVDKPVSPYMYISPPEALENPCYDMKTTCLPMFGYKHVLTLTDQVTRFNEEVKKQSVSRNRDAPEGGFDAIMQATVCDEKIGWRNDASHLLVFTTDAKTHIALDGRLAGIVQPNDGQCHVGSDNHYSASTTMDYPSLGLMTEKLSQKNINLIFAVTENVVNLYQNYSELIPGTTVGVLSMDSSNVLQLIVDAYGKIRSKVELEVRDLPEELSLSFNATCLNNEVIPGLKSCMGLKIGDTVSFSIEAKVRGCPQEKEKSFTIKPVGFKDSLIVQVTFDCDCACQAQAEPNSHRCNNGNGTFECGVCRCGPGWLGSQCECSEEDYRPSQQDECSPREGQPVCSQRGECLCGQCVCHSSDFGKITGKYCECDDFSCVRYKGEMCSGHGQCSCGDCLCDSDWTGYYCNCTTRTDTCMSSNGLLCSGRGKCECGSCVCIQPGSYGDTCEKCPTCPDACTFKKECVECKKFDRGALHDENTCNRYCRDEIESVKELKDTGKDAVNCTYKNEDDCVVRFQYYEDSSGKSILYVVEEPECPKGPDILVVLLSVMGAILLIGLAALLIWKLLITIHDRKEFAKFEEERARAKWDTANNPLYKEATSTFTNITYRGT
Integrin alpha-IIb/beta-3, sequence (P08514 32-887 limits assumed): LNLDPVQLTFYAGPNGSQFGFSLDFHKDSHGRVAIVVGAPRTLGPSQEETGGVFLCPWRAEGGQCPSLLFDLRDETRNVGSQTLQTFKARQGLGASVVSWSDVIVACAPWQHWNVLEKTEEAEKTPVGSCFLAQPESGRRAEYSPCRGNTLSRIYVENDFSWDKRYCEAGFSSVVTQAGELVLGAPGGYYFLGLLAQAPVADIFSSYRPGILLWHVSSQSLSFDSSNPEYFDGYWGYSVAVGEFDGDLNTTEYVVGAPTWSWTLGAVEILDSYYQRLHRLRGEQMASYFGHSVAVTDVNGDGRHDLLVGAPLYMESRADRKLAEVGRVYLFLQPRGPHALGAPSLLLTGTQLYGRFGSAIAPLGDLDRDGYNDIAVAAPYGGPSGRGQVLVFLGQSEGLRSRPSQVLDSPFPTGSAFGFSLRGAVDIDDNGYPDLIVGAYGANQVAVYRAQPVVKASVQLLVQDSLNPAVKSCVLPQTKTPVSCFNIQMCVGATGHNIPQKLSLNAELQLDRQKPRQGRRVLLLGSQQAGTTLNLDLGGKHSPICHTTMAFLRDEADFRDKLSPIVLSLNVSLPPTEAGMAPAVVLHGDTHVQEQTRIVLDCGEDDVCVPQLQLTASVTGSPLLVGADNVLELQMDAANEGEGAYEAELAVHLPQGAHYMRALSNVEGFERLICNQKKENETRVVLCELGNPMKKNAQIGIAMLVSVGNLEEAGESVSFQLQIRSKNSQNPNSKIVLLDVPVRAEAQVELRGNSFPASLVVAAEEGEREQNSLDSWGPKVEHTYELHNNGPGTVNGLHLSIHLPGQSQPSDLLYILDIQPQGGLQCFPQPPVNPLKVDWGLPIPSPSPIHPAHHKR
Integrin alpha-IIb/beta-3, sequence (P08514 891-1039 limits assumed): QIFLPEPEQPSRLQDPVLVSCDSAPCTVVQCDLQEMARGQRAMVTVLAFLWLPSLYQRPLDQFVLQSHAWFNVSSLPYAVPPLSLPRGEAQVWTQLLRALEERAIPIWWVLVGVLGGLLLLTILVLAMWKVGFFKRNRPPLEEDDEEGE

pIC50 | Compound
6.30 | O=C(O)CCNC(=O)c1cc2sc(CCC3CCNCC3)cc2s1 [3-{[5-(2-Piperidin-4-yl-ethyl)-thieno[3,2-b]thiophene-2-carbonyl]-amino}-propionic acid]
6.39 | O=C(O)CCNC(=O)c1cc2cc(CCC3CCNCC3)sc2s1 [3-{[5-(2-Piperidin-4-yl-ethyl)-thieno[2,3-b]thiophene-2-carbonyl]-amino}-propionic acid]
7.96 | O=C(NC[C@H](NS(=O)(=O)c1ccc(Cl)cc1)C(=O)O)c1cc2cc(CCC3CCNCC3)sc2s1 [(S)-2-(4-Chloro-benzenesulfonylamino)-3-{[5-(2-piperidin-4-yl-ethyl)-thieno[2,3-b]thiophene-2-carbonyl]-amino}-propionic acid]
8.05 | O=C(NC[C@H](NS(=O)(=O)c1cccs1)C(=O)O)c1cc2cc(CCC3CCNCC3)sc2s1 [(S)-3-{[5-(2-Piperidin-4-yl-ethyl)-thieno[2,3-b]thiophene-2-carbonyl]-amino}-2-(thiophene-2-sulfonylamino)-propionic acid]
8.00 | CCOCCS(=O)(=O)N[C@@H](CNC(=O)c1cc2sc(CCC3CCNCC3)cc2s1)C(=O)O [(S)-2-(2-Ethoxy-ethanesulfonylamino)-3-{[5-(2-piperidin-4-yl-ethyl)-thieno[3,2-b]thiophene-2-carbonyl]-amino}-propionic acid]
7.44 | O=C(NC[C@@H](NS(=O)(=O)c1ccccc1)C(=O)O)c1cc2cc(CCC3CCNCC3)sc2s1
7.64 | O=C(NC[C@H](NS(=O)(=O)c1cccnc1)C(=O)O)c1cc2cc(CCCC3CCNCC3)sc2s1 [(S)-3-{[5-(3-Piperidin-4-yl-propyl)-thieno[2,3-b]thiophene-2-carbonyl]-amino}-2-(pyridine-3-sulfonylamino)-propionic acid]
8.15 | CCOCCS(=O)(=O)N[C@@H](CNC(=O)c1cc2cc(CCC3CCNCC3)sc2s1)C(=O)O [(S)-2-(2-Ethoxy-ethanesulfonylamino)-3-{[5-(2-piperidin-4-yl-ethyl)-thieno[2,3-b]thiophene-2-carbonyl]-amino}-propionic acid]
7.89 | O=C(NC[C@H](NS(=O)(=O)c1cccs1)C(=O)O)c1cc2sc(CCC3CCNCC3)cc2s1 [(S)-3-{[5-(2-Piperidin-4-yl-ethyl)-thieno[3,2-b]thiophene-2-carbonyl]-amino}-2-(thiophene-2-sulfonylamino)-propionic acid]
7.82 | O=C(NC[C@H](NS(=O)(=O)c1cccnc1)C(=O)O)c1cc2sc(CCC3CCNCC3)cc2s1 [(S)-3-{[5-(2-Piperidin-4-yl-ethyl)-thieno[3,2-b]thiophene-2-carbonyl]-amino}-2-(pyridine-3-sulfonylamino)-propionic acid]
7.49 | CCCCS(=O)(=O)N[C@@H](CNC(=O)c1cc2cc(CCC3CCNCC3)sc2s1)C(=O)O [(S)-2-(Butane-1-sulfonylamino)-3-{[5-(2-piperidin-4-yl-ethyl)-thieno[2,3-b]thiophene-2-carbonyl]-amino}-propionic acid]
7.85 | CS(=O)(=O)N[C@@H](CNC(=O)c1cc2sc(CCC3CCNCC3)cc2s1)C(=O)O [(S)-2-Methanesulfonylamino-3-{[5-(2-piperidin-4-yl-ethyl)-thieno[3,2-b]thiophene-2-carbonyl]-amino}-propionic acid]
7.82 | CS(=O)(=O)N[C@@H](CNC(=O)c1cc2cc(CCC3CCNCC3)sc2s1)C(=O)O [(S)-2-Methanesulfonylamino-3-{[5-(2-piperidin-4-yl-ethyl)-thieno[2,3-b]thiophene-2-carbonyl]-amino}-propionic acid]
8.00 | CCCCS(=O)(=O)N[C@@H](CNC(=O)c1cc2sc(CCC3CCNCC3)cc2s1)C(=O)O [(S)-2-(Butane-1-sulfonylamino)-3-{[5-(2-piperidin-4-yl-ethyl)-thieno[3,2-b]thiophene-2-carbonyl]-amino}-propionic acid]
7.72 | O=C(NC[C@@H](NS(=O)(=O)c1cccnc1)C(=O)O)c1cc2cc(CCC3CCNCC3)sc2s1
7.68 | O=C(NC[C@H](NS(=O)(=O)c1cccnc1)C(=O)O)c1cc2cc(C3CCNCC3)sc2s1 [(S)-3-[(5-Piperidin-4-yl-thieno[2,3-b]thiophene-2-carbonyl)-amino]-2-(pyridine-3-sulfonylamino)-propionic acid]
